Here are results for 23 compounds from ChEMBL document CHEMBL1667864, “Synthesis and biological assay of 4-aryl-6-chloro-quinoline derivatives as novel non-nucleoside anti-HBV agents” (Bioorg Med Chem, 2011).

Data set [1] in a line: Cytotoxicity against human HepG2(2.2.15) cells. The data set is classed as cell-based.
Data set [2] is described as follows: Selectivity index, CC50 for human HepG 2.215 cells to IC50 for HBV infected in human HepG 2.215 cells assessed as inhibition of DNA replication. In kind it is functional. In short, it runs like this: (§1)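 SI calculated as CC₅₀ (concentration killing 50% of HepG 2.2.15 cells) divided by IC₅₀ (50% inhibition of HBV DNA replication, HBeAg or HBsAg secretion).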

The test system of data set [3] is Hepatitis B virus. The experiment in a line: Antiviral activity against HBV infected in human HepG 2.215 cells assessed as inhibition of DNA replication by RT-PCR analysis. In kind it is functional, organism-based. The following applies: HepG2.2.15. In short, it runs like this:
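HepG 2.2.15 cells were seeded at 5 × 10⁵ per well, with medium changed every 2 days. After 6 days, compounds were added and fresh medium was fed every other day for another 6 days. Total DNA was isolated from collected cells, and HBV DNA was quantified by real-time PCR. IC₅₀ is the concentration giving 50% inhibition of HBV DNA replication.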

For data set [4], the system named is Hepatitis B virus. In words: Antiviral activity against HBV infected in human HepG 2.215 cells assessed as inhibition of HBeAg secretion by ELISA. The data set is classed as functional, organism-based. The following applies: HepG2.2.15. (ELISA stands for enzyme-linked immunosorbent assay.)
Data set [5] has as its system Hepatitis B virus. The experiment in a line: Antiviral activity against HBV infected in human HepG 2.215 cells assessed as inhibition of HBsAg secretion by ELISA. The following applies: HepG2.2.15. The data set is classed as functional, organism-based.
Data set [6] in a line: Selectivity index, CC50 for human HepG 2.215 cells to IC50 for HBV infected in human HepG 2.215 cells assessed as inhibition of HBsAg secretion. The data set is classed as functional. Put shortly: as §1
Data set [7] can be described thus: Selectivity index, CC50 for human HepG 2.215 cells to IC50 for HBV infected in human HepG 2.215 cells assessed as inhibition of HBeAg secretion. In kind it is functional. Put shortly: as §1

Consider `ClCCc1c(Cl)nc2ccc(Cl)cc2c1-c1ccccc1Cl`, for which the CC50 in data set [1] was greater than 1400 µM. Besides, the “Selectivity Index” value in data set [2] is listed as greater than 73.8. In addition, the IC50 is 19 µM with Hepatitis B virus [3], greater than 1400 µM in the data set with Hepatitis B virus [4] and greater than 1400 µM with Hepatitis B virus [5].
For `CS(=O)(=O)OCCc1c(OS(C)(=O)=O)nc2ccc(Cl)cc2c1-c1ccccc1Cl`, in data set [1], the CC50 worked out at 804 µM. In addition, the “Selectivity Index” value in data set [2] is 118.2; in data set [6] it was 48.6; in data set [7], 2.2. The IC50 was 6.8 µM with Hepatitis B virus [3], 367 µM with Hepatitis B virus [4] and 16.5 µM in the data set on Hepatitis B virus [5].
In the case of `CC(=O)OCCc1c(Cl)nc2ccc(Cl)cc2c1-c1ccccc1Cl`, the CC50 in data set [1] amounted to 116 µM. In addition, the results for the “Selectivity Index” value in data set [2], in data set [6] and in data set [7] were 19.1, less than 1 and less than 1, respectively. For the same compound, the IC50 with Hepatitis B virus [3] was 6.1 µM; with Hepatitis B virus [4], 70.9 µM; in the data set with Hepatitis B virus [5], 147 µM.
For `COc1nc2ccc(Cl)cc2c(-c2ccccc2Cl)c1CCO`, in data set [1], the CC50 is 141 µM. Further, the figures for the “Selectivity Index” value in data set [2], in data set [6] and in data set [7] were 20.5, 2.1 and less than 1, respectively. Further, the IC50 in the data set on Hepatitis B virus [3] is 6.9 µM; in the data set with Hepatitis B virus [4], greater than 2710 µM; with Hepatitis B virus [5], 66.3 µM.
With `OCCc1c(Cl)nc2ccc(Cl)cc2c1-c1ccccc1Cl`, in data set [1], the CC50 amounted to 42.5 µM. The results for the “Selectivity Index” value in data set [2], in data set [6] and in data set [7] were 4.3, less than 1 and 3.8, respectively. For the same compound, the IC50 turned out to be 9.8 µM with Hepatitis B virus [3], 11.3 µM with Hepatitis B virus [4] and 45.3 µM with Hepatitis B virus [5].
As to `CS(=O)(=O)OCCc1c(Cl)nc2ccc(Cl)cc2c1-c1ccccc1Cl`, half-maximal cytotoxicity in data set [1] (CC50) was put at 882 µM. In addition, the “Selectivity Index” value was less than 1 in data set [6] and greater than 1.4 in data set [7]. Also, the IC50 in the data set with Hepatitis B virus [3] was greater than 882 µM; in the data set on Hepatitis B virus [4] it was 647 µM; in the data set with Hepatitis B virus [5] it was 1020 µM.
The compound `[N-]=[N+]=NCCc1c(Cl)nc2ccc(Cl)cc2c1-c1ccccc1Cl` yielded a CC50 in data set [1] greater than 2510 µM. Moreover, the “Selectivity Index” value in data set [2] is greater than 151.4. For the same compound, the IC50 in the data set on Hepatitis B virus [3] is 16.6 µM; in the data set on Hepatitis B virus [4], greater than 2510 µM; with Hepatitis B virus [5] it was greater than 2510 µM.
On to `[N-]=[N+]=NCCc1c(N=[N+]=[N-])nc2ccc(Cl)cc2c1-c1ccccc1Cl`, for which the CC50 in data set [1] is greater than 2480 µM. The “Selectivity Index” value in data set [2] is greater than 551.2. Besides, the IC50 is 4.5 µM with Hepatitis B virus [3], greater than 2480 µM in the data set on Hepatitis B virus [4] and greater than 2480 µM in the data set on Hepatitis B virus [5].
In turn, `CC(C)(C)[Si](OCCc1c(OCc2c(F)cccc2F)nc2ccc(Cl)cc2c1-c1ccccc1Cl)(c1ccccc1)c1ccccc1` returned a CC50 in data set [1] greater than 1870 µM. Besides, the IC50 with Hepatitis B virus [3], in the data set with Hepatitis B virus [4] and in the data set with Hepatitis B virus [5] was greater than 1870 µM each time.
Regarding `CC(C)(C)[Si](OCCc1c(OCc2c(Cl)cccc2Cl)nc2ccc(Cl)cc2c1-c1ccccc1Cl)(c1ccccc1)c1ccccc1`, the CC50 in data set [1] was greater than 1030 µM. Moreover, the IC50 with Hepatitis B virus [3], with Hepatitis B virus [4] and in the data set on Hepatitis B virus [5] was greater than 1030 µM each time.
For `OCCc1c(OCc2c(F)cccc2F)nc2ccc(Cl)cc2c1-c1ccccc1Cl`, it took 109 µM to reach half-maximal cytotoxicity in data set [1] (CC50). Further, the “Selectivity Index” value is on record as 22.7 in data set [2], 2.5 in data set [6] and less than 1 in data set [7]. In addition, the IC50 amounted to 4.8 µM in the data set on Hepatitis B virus [3], 1630 µM in the data set on Hepatitis B virus [4] and 43.5 µM with Hepatitis B virus [5].
For `OCCc1c(OCc2c(Cl)cccc2Cl)nc2ccc(Cl)cc2c1-c1ccccc1Cl`, the CC50 in data set [1] came to 38.5 µM. In addition, the “Selectivity Index” value in data set [2] was found to be 2.2; in data set [6] it was 2.1; in data set [7], 3.2. The IC50 with Hepatitis B virus [3] is 17.7 µM; in the data set with Hepatitis B virus [4], 12.2 µM; with Hepatitis B virus [5], 18.2 µM.
In data set [1], `CC(C)(C)[Si](OCCc1c(OS(=O)(=O)C(F)(F)F)nc2ccc(Cl)cc2c1-c1ccccc1Cl)(c1ccccc1)c1ccccc1` yielded a CC50 greater than 1560 µM. Also, the “Selectivity Index” value is greater than 3.4 in data set [6] and 2 in data set [7]. Also, the IC50 is greater than 1560 µM in the data set with Hepatitis B virus [3], 767 µM in the data set with Hepatitis B virus [4] and 454 µM in the data set on Hepatitis B virus [5].
`CC(C)(C)[Si](OCCc1c(N2CCCCC2)nc2ccc(Cl)cc2c1-c1ccccc1Cl)(c1ccccc1)c1ccccc1` gave a CC50 in data set [1] greater than 969 µM. Also, the “Selectivity Index” value in data set [2] is given as greater than 143.7. Further, the results for the IC50 in the data set on Hepatitis B virus [3], in the data set with Hepatitis B virus [4] and with Hepatitis B virus [5] were 6.7 µM, greater than 969 µM and greater than 969 µM, respectively.
As to `CC(C)(C)[Si](OCCc1c(N2CCOCC2)nc2ccc(Cl)cc2c1-c1ccccc1Cl)(c1ccccc1)c1ccccc1`, the CC50 in data set [1] was greater than 1200 µM. Moreover, the IC50 with Hepatitis B virus [3], in the data set with Hepatitis B virus [4] and in the data set on Hepatitis B virus [5] was greater than 1200 µM each time.
For `CC(C)(C)[Si](OCCc1c(N2CCNCC2)nc2ccc(Cl)cc2c1-c1ccccc1Cl)(c1ccccc1)c1ccccc1`, the CC50 in data set [1] is less than 18.8 µM. Besides, the “Selectivity Index” value is given as less than 4.43 in data set [2], less than 1 in data set [6] and less than 1 in data set [7]. The IC50 with Hepatitis B virus [3] is 42.8 µM; in the data set with Hepatitis B virus [4] it was greater than 1170 µM; in the data set with Hepatitis B virus [5] it was 18.8 µM.
The compound `CC(C)(C)[Si](OCCc1c(Nn2nnc3ccccc32)nc2ccc(Cl)cc2c1-c1ccccc1Cl)(c1ccccc1)c1ccccc1` showed a CC50 in data set [1] greater than 1250 µM. The “Selectivity Index” value in data set [2] was greater than 284.5. Further, the IC50 is 4.4 µM in the data set with Hepatitis B virus [3], greater than 1250 µM in the data set with Hepatitis B virus [4] and greater than 1250 µM in the data set on Hepatitis B virus [5].
`OCCc1c(N2CCCCC2)nc2ccc(Cl)cc2c1-c1ccccc1Cl` displayed a CC50 in data set [1] of 155 µM. The “Selectivity Index” value in data set [2] came to 1; in data set [6], 4.1; in data set [7], 3.1. Also, the IC50 with Hepatitis B virus [3] was 151 µM; in the data set on Hepatitis B virus [4] it was 50 µM; with Hepatitis B virus [5], 37.5 µM.
The compound `OCCc1c(N2CCOCC2)nc2ccc(Cl)cc2c1-c1ccccc1Cl` had a CC50 in data set [1] greater than 1590 µM. The “Selectivity Index” value in data set [6] is on record as greater than 4.9. The IC50 was greater than 1590 µM in the data set with Hepatitis B virus [3], greater than 1590 µM in the data set with Hepatitis B virus [4] and 323 µM in the data set with Hepatitis B virus [5].
For the compound `OCCc1c(N2CCNCC2)nc2ccc(Cl)cc2c1-c1ccccc1Cl`, the CC50 in data set [1] was less than 5 µM. Also, the “Selectivity Index” value in data set [6] and in data set [7] was less than 1 throughout. Besides, the IC50 in the data set on Hepatitis B virus [3], with Hepatitis B virus [4] and in the data set on Hepatitis B virus [5] was greater than 5 µM each time.
`OCCc1c(Nn2nnc3ccccc32)nc2ccc(Cl)cc2c1-c1ccccc1Cl`: the 50% cytotoxic concentration (CC50) in data set [1] was 82.4 µM. Besides, the “Selectivity Index” value is 10 in data set [2], 2.2 in data set [6] and less than 1 in data set [7]. Also, the IC50 in the data set on Hepatitis B virus [3] amounted to 8.3 µM; in the data set with Hepatitis B virus [4], 111 µM; with Hepatitis B virus [5], 37.7 µM.
`O=c1[nH]c2ccc(Cl)cc2c(-c2ccccc2Cl)c1CCO`: the CC50 in data set [1] came out at 388 µM. Also, the “Selectivity Index” value in data set [2] is given as 5.4; in data set [6], 5.5; in data set [7], 1.1. Further, the values for the IC50 in the data set with Hepatitis B virus [3], in the data set with Hepatitis B virus [4] and in the data set with Hepatitis B virus [5] were 72.1 µM, 340 µM and 70.2 µM, respectively.
On to `C[C@H](Cn1cnc2c(N)ncnc21)OCP(=O)(O)O` [TENOFOVIR ANHYDROUS], for which, in data set [1], the CC50 was greater than 1740 µM. In addition, the entries for the “Selectivity Index” value in data set [2], in data set [6] and in data set [7] were greater than 3222, greater than 1.2 and greater than 1.5, respectively. The IC50 with Hepatitis B virus [3] was 0.54 µM; in the data set on Hepatitis B virus [5] it was 1450 µM.

The term CC50 denotes the concentration at which the toxic effect on the cells reaches its halfway point. Lower therefore signals greater toxicity to the cells. A word on the IC50: it is the point on the concentration scale where inhibition reaches its midpoint.
